The source made the active and inactive calls. The calls are words filed in the database; no cut-off is given here.
How the values were obtained:
[1] = molecular target: T1, Polyunsaturated fatty acid 5-lipoxygenase (Homo sapiens, UniProt P09917); assay: Inhibition of 5-lipoxygenase in human neutrophils assessed as inhibition of A23187-induced product formation using arachidonic acid as substrate preincubated for 15 mins followed by substrate and A23187 addition measured after 10 mins by RP-HPLC method
T1 sequence (P09917 whole entry): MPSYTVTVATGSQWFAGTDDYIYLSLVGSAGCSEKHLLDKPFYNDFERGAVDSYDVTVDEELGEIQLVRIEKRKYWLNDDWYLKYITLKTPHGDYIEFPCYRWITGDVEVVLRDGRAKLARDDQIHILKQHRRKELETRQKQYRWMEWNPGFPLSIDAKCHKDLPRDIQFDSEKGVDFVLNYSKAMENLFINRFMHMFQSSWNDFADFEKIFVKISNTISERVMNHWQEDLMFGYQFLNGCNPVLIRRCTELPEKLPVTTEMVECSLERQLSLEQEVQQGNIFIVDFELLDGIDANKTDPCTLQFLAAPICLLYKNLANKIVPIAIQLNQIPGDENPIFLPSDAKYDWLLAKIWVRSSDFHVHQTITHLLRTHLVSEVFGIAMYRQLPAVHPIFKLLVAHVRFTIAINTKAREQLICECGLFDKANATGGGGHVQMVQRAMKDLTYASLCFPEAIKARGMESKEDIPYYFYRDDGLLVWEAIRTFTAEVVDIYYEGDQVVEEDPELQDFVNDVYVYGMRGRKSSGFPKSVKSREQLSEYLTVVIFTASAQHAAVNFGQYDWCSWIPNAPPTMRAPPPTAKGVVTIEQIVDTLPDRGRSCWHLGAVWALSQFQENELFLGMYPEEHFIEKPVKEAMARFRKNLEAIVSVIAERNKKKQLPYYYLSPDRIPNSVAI
How it was run: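 Freshly isolated human neutrophils (5×10^6, from leukocyte concentrates by dextran sedimentation and Nycoprep) were taken up in 1 mL PBS pH 7.4 with 1 mg/mL glucose and 1 mM CaCl2. Cells were preincubated 15 min at 37 °C with compound or 0.1% DMSO, then stimulated with 2.5 μM A23187 plus 20 μM arachidonic acid for 10 min at 37 °C. The reaction was stopped with methanol on ice, and LTB4 all-trans isomers and 5-H(P)ETE were measured by RP-HPLC. IC50 was read graphically from 4-5 concentrations; 3-4 independent experiments.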

[2] = molecular target: T1, Polyunsaturated fatty acid 5-lipoxygenase; assay: Inhibition of recombinant human 5-lipoxygenase expressed in Escherichia coli BL21 using arachidonic acid as substrate preincubated for 15 mins followed by substrate addition measured after 10 mins by RP-HPLC method
How it was run: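 5-LO expressed in E. coli BL21 (pT3-5-LO) was semi-purified on ATP-agarose; 0.5 µg was used in 1 mL PBS with 1 mM EDTA and 1 mM ATP. Compound or 0.1% DMSO was preincubated 15 min at 4 °C, then samples were prewarmed 30 s at 37 °C. Reaction was started with 2 mM CaCl2 plus 20 μM AA and run 10 min at 37 °C. It was stopped with cold methanol, and products were measured by RP-HPLC. IC50 was read graphically from 4-5 concentrations; n = 3-4.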

[3] = molecular target: T2, Polyunsaturated fatty acid 5-lipoxygenase (Homo sapiens) (UniProt P09917); assay: Non-competitive inhibition of recombinant human 5-lipoxygenase expressed in Escherichia coli BL21 using varying levels of arachidonic acid as substrate preincubated for 15 mins followed by substrate addition measured after 10 mins by RP-HPLC method
T2 sequence (whole entry): T1 sequence (P09917 whole entry)
How it was run: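 Semi-purified recombinant 5-LO (0.5 µg, E. coli BL21) in PBS with 1 mM EDTA and 1 mM ATP was preincubated 15 min at 4 °C with compound or 0.1% DMSO, then prewarmed 30 s at 37 °C. Reaction was started with 2 mM CaCl2 plus varying arachidonic acid concentrations and run 10 min at 37 °C. Products were measured by RP-HPLC as percent of control; n = 3.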

Mus musculus [4] = assay: Anti-inflammatory activity in CD-1 mouse model of Zymosan-induced peritonitis assessed as LTC4 level in peritoneal lavage at 1 mg/kg, ip pretreated for 30 mins followed by Zymosan injection measured after 30 mins by EIA (reference value: 10.48 +/- 1.72 ng/ml); format: functional
Mus musculus [5] = assay: Anti-inflammatory activity in CD-1 mouse model of Zymosan-induced peritonitis assessed as inflammatory cells in peritoneal lavage at 1 mg/kg, ip pretreated for 30 mins followed by Zymosan injection measured after 4 hrs (reference value: 7 +/- 0.47 10^6No_unit); format: functional
Mus musculus [6] = assay: Anti-inflammatory activity in CD-1 mouse assessed as inhibition of carrageenan-induced paw edema at 1 mg/kg, ip pretreated for 30 mins followed by carrageenan injection measured after 4 hrs by hydroplethismometric method relative to control; format: functional; conditions: CD-1, ip
How it was run: (§1)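 Male CD-1 mice (35–40 g), n = 6 per group, given compound or vehicle (DMSO) i.p. 30 min before a subplantar injection of 50 μL 1% (w/v) carrageenan under light enflurane anaesthesia. Paw volume was read by hydroplethysmometer before injection (basal) and at 2, 4, 6, 24, 48 and 72 h. Data are mean ± SEM; two-way ANOVA with Bonferroni post test.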

Mus musculus [7] = assay: Anti-inflammatory activity in CD-1 mouse assessed as inhibition of carrageenan-induced paw edema at 1 mg/kg, ip pretreated for 30 mins followed by carrageenan injection measured up to 72 hrs by hydroplethismometric method; format: functional, organism-based; how it was run: as §1
Mus musculus [8] = assay: Anti-inflammatory activity in CD-1 mouse assessed as inhibition of carrageenan-induced paw edema at 1 mg/kg, ip pretreated for 30 mins followed by carrageenan injection measured up to 48 hrs by hydroplethismometric method; format: functional, organism-based; how it was run: as §1
Mus musculus [9] = assay: Anti-inflammatory activity in CD-1 mouse model of Zymosan-induced peritonitis assessed as inflammatory cells in peritoneal lavage at 10 mg/kg, ip pretreated for 30 mins followed by Zymosan injection measured after 4 hrs (reference value: 7 +/- 0.47 10^6No_unit); format: functional
Mus musculus [10] = assay: Anti-inflammatory activity in CD-1 mouse model of Zymosan-induced peritonitis assessed as LTC4 level in peritoneal lavage at 10 mg/kg, ip pretreated for 30 mins followed by Zymosan injection measured after 30 mins by EIA (reference value: 10.48 +/- 1.72 ng/ml); format: functional

SMILES | IC50 [1] [nM] | IC50 [2] [nM] | also measured
COC1=CC(=O)C(OC)=C(C(CCCCCCCCCO)OC(C)=O)C1=O (stereo not drawn) | 1620 | 490 | –
COC1=CC(=O)C(=O)C(CCCCCCCCCCO)=C1OC | 360 | 1080 | –
COC1=CC(=O)C(OC)=C(CCCCCCCCO)C1=O | 330 | 1840 | –
COC1=CC(=O)C(OC)=C(CCCCCCCCCCO)C1=O | 550 | 1750 | –
CCCCCCCCCCCCCC1=C(OC)C(OC)=CC(=O)C1=O | – | – | inhibition [3]: Active; Activity (Mus musculus [4]): 0.14 ng/mL; Activity (Mus musculus [5]): 3.78 10^6 cells; inhibition in vivo at 1 mg/kg (Mus musculus [6]): 75%; inhibition (Mus musculus [8]): Active
CCCCCCCCCCCCCc1c(O)c(O)cc(OC)c1O | 1600 | 290 | –
COC1=CC(=O)C(OC)=C(C(O)CCCCCCCCCO)C1=O (stereo not drawn) | 660 | 1460 | –
CCCCCCCCCCCCCc1c(O)c(OC)cc(O)c1OC | 310 | 260 | –
CC(c1cc2ccccc2s1)N(O)C(N)=O (stereo not drawn) [ZILEUTON] | – | – | Activity (Mus musculus [9]): 2.88 10^6 cells; Activity (Mus musculus [10]): 3.35 ng/mL

More lines, in order of falling IC50 [1], values ahead:

IC50 [1] [nM] | IC50 [2] [nM] | SMILES | also measured
200 | 1510 | COC1=CC(=O)C(OC)=C(CCCCCCCCCCCO)C1=O | –
150 | 220 | COC1=CC(=O)C(=O)C(CCCCCCCCO)=C1OC | –
120 | 1960 | COC1=CC(=O)C(=O)C(CCCCCCCCCCCO)=C1OC | –
90 | 240 | CCCCCCCCCCCCc1c(O)c(O)cc(OC)c1OC | –
30 | 100 | CCCCCCCCCCCc1c(O)c(O)cc(OC)c1OC | –
28 | 60 | CCCCCCCCCCCCCc1c(O)c(O)cc(OC)c1OC | inhibition [3]: Active; Activity (Mus musculus [4]): 1.58 ng/mL; Activity (Mus musculus [5]): 3.08 10^6 cells; inhibition in vivo at 1 mg/kg (Mus musculus [6]): 77.4%; inhibition (Mus musculus [7]): Active
